Values after ≈ are worked out from the molar mass of the structure shown.
Legend:
[1] = tested on: Vero; experiment: Compound was tested for antiviral activity against Herpes Simplex Virus-2(MS strain) in vero cells (african green monkey kidney cells); format: functional, Chlorocebus sabaeus
[2] = tested on: MDCK; experiment: Compound was tested for antiviral activity against influenza virus (Ao) in MDCK cells; format: functional, Canis lupus familiaris
Method in brief: (§1)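 MDCK monolayers were infected at 32 CCID50 per well, in triplicate, with seven serial half-log10 compound dilutions spanning cytotoxic to noncytotoxic levels. Media were reinforced BME or MEM with 2% FBS, or MEM with trypsin (15 or 10 μg/mL). Plates were held 4–5 days at 37 °C, CPE was scored 0–4, and VR, ratio to ribavirin VR, and MIC50 were derived.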

[3] = Ratio of the VR of the C-cytosine nucleoside to the VR of ribavirin; format: functional
Method in brief: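 Influenza A (A0/PR/8/34 in MDCK; A2/Aichi/2/68 in primary rhesus monkey kidney) CPE-inhibition in monolayers with various media (reinforced BME or MEM plus serum, or trypsin-containing MEM). Triplicate wells at 32 CCID50/well, seven serial half-log10 concentrations spanning cytotoxic to noncytotoxic, 37 °C 4 or 5 days. CPE scored 0–4 microscopically; VR by modified Ehrlich method, divided by concurrent ribavirin VR.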

[4] = tested on: MDCK; experiment: (§2) Compound was tested for its potency against influenza virus (Ao) in MDCK cells; format: functional; conditions: Canis lupus familiaris; method in brief: as §1
[5] = tested on: Epidermoid carcinoma cell line; experiment: Compound was tested for its potency against Herpes Simplex Virus-1(HF strain) in human epidermoid carcinoma cells; format: functional
Method in brief: (§3)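 […] HSV-1 strain HF in human H.Ep.-2 monolayers (MEM, 5% calf serum growth, 2% FBS maintenance), 32 CCID50/well, in triplicate wells. Seven compound concentrations in half-log10 steps were used, cytotoxic to noncytotoxic. Plates were kept at 37 °C for 4 or 5 days; microscopic CPE was scored 0 (none) to 4 (100%) and a virus rating was calculated from the scores, with ara-A as positive control.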

[6] = tested on: Vero; experiment: Compound was tested for its potency against Herpes Simplex Virus-2 (MS strain) in vero cells (african green monkey kidney cells); format: functional; conditions: Chlorocebus sabaeus
[7] = tested on: Epidermoid carcinoma cell line; experiment: Compound was tested for its antiviral activity against Herpes Simplex Virus-1(HF strain) in human epidermoid carcinoma cells (H.Ep.-2) measured as virus rating (VR).; format: functional; method in brief: as §3
[8] = organism: Oryctolagus cuniculus; experiment: Compound was tested for antiviral activity against Herpes Simplex Virus-1 (377 strain) in primary rabbit kidney cells; format: functional
Method in brief: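 Primary rabbit kidney monolayers (MEM; 5% calf serum growth, 2% FBS maintenance) were challenged with HSV-1 E-377 (TK+), 32 CCID50/well, in triplicate. Seven half-log10 dilutions ranged from cytotoxic to noncytotoxic, with cytotoxicity and uninfected controls. After 4–5 days at 37 °C, CPE was scored 0–4 and converted to VR; ara-A ratio and 50% CPE-inhibitory concentration (MIC50) were also determined.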

[9] = tested on: Vero; experiment: C(compound) was tested for antiviral activity against Herpes Simplex Virus-2(MS strain) in vero cells (african green monkey kidney cells); format: functional, Chlorocebus sabaeus
[10] = tested on: MDCK; experiment: as §2; format: functional, Canis lupus familiaris; method in brief: as §1

SMILES	VR [1]	VR [2]	Ratio [3]	MIC50 [6] [µg/mL]	VR [7]	further results
Nc1nc(=O)n([C@@H]2C[C@H](CO)[C@@H](O)[C@H]2O)cc1I	0	0.2	–	–	–	–
Nc1nc(=O)n(C2CC(CO)C(O)C2O)cc1Br (centres undefined)	–	1.5	0.36	–	–	MIC50 [4]: 150 µg/mL (≈ 469 µM)
Nc1ccn([C@@H]2C[C@H](CO)[C@@H](O)[C@H]2O)c(=O)n1	3.2	3.5	0.73	2.4 (≈ 9.95 µM)	0.8	MIC50 [5]: 71 µg/mL (≈ 294 µM); MIC50 [4]: 2.6 µg/mL (≈ 10.8 µM)
Nc1nc(=O)n(C2CC(O)C(CO)C2)cc1Br (centres undefined)	2.6	–	–	62 (≈ 204 µM)	0	–
Nc1ccn(C2CC(O)C(CO)C2)c(=O)n1 (centres undefined)	–	0	–	44 (≈ 195 µM)	0	MIC50 [8]: < 26 µg/mL; VR [8]: 2.6; VR [9]: 1.9
Nc1nc(=O)n(C2CC(O)C(CO)C2)cc1I (centres undefined)	1	–	–	340 (≈ 968 µM)	0	–
Nc1ccn([C@@H]2C[C@H](CO)[C@@H](O)[C@@H]2O)c(=O)n1	2.4	0.8	0.2	13 (≈ 53.9 µM)	0.6	MIC50 [8]: 30 µg/mL (≈ 124 µM); VR [8]: 1.8; MIC50 [5]: 95 µg/mL (≈ 394 µM); MIC50 [4]: 312 µg/mL (≈ 1290 µM)
Nc1nc(=O)n([C@@H]2C[C@H](CO)[C@@H](O)[C@@H]2O)cc1I	2.2	–	–	197 (≈ 537 µM)	0	–
Nc1ccn(C2CC(CO)CC2O)c(=O)n1 (centres undefined)	–	0.1	–	–	0	–
Nc1nc(=O)n(C2CC(CO)CC2O)cc1I (centres undefined)	–	0	–	–	–	VR [10]: 0.5
Nc1nc(=O)n(C2CC(CO)C(O)C2O)cc1Cl (centres undefined)	–	0.4	0.1	–	–	–
Nc1nc(=O)n(C2CC(O)C(CO)C2)cc1Cl (centres undefined)	0.7	–	–	270 (≈ 1040 µM)	–	–

Reference: ChEMBL document CHEMBL1123537, “Carbocyclic analogues of 5-halocytosine nucleosides” (1986)
